Experimental data gathered from unrelated publications.
Protocols differ between the studies behind these lines.
Organism: Enterococcus faecium

SMILES | assay | test system | setting | endpoint | result
O=C(O)c1cccc(-n2c(/C=C/c3ccc(F)c(Cl)c3)nc3ccccc3c2=O)c1 | microbial growth, broth dilution | NCTC7171 |  | MIC | > 128 µg/mL
CNC(=O)c1cc(Oc2ccc(NC(=O)Nc3ccc(Cl)c(C(F)(F)F)c3)cc2)ccn1 | microbial growth |  |  | MIC | > 100 µM
CC1CCN(CCCN2/C(=C/c3cc[n+](C)c4ccccc34)Sc3ccccc32)CC1.[I-] | microbial killing | ATCC700221 |  | MBC | 128 µg/mL
O=c1c2cnccc2nc(/C=C/c2ccc(Cl)cc2)n1-c1cccc(O)c1 | microbial growth, broth dilution | NCTC7171 |  | MIC | > 128 µg/mL
O=C(O)CCc1ccc(Oc2ccc(-c3noc(-c4ccc(O)cc4)n3)cc2)cc1 | microbial growth, broth dilution |  | 24 h | MIC | > 32 µg/mL
CC(=O)OCc1cccc(-n2c(/C=C/c3ccc(C#N)cc3)nc3ccccc3c2=O)c1 | microbial growth, broth dilution | NCTC7171 |  | MIC | > 128 µg/mL
CN(C)CCc1ccc(Oc2ccc(-c3noc(-c4ccc(O)cc4)n3)cc2)cc1 | microbial growth, broth dilution |  | 24 h | MIC | 4 µg/mL
O=C(N[C@H](CO)[C@H](O)c1ccc([N+](=O)[O-])cc1)C(Cl)Cl | microbial growth, broth dilution | VRE |  | MIC | 3.9 µg/mL
O=C(O)COc1ccc(Oc2ccc(-c3noc(-c4ccc(O)cc4)n3)cc2)cc1 | microbial growth, broth dilution |  | 24 h | MIC | > 32 µg/mL
O=C(Nc1ccc2c(c1)OC(F)(F)O2)Nc1ccc(Cl)c(C(F)(F)F)c1 | microbial growth |  |  | MIC | 1 µM
Cc1cc(/C=C2\Sc3ccccc3N2CCCN2CCC(C)CC2)c2ccccc2[n+]1C.[I-] | microbial killing | ATCC700221 |  | MBC | > 64 µg/mL
